The source made the active and inactive calls. The rule behind the calls is not given here.
Legend:
[1] = target: T1, DNA polymerase lambda (Homo sapiens) (UniProt Q9UGP5); test: Inhibition of human recombinant full length DNA polymerase lambda TdT-like activity using [3H]dNTP as substrate after 10 mins by scintillation counting analysis
T1 sequence (whole entry): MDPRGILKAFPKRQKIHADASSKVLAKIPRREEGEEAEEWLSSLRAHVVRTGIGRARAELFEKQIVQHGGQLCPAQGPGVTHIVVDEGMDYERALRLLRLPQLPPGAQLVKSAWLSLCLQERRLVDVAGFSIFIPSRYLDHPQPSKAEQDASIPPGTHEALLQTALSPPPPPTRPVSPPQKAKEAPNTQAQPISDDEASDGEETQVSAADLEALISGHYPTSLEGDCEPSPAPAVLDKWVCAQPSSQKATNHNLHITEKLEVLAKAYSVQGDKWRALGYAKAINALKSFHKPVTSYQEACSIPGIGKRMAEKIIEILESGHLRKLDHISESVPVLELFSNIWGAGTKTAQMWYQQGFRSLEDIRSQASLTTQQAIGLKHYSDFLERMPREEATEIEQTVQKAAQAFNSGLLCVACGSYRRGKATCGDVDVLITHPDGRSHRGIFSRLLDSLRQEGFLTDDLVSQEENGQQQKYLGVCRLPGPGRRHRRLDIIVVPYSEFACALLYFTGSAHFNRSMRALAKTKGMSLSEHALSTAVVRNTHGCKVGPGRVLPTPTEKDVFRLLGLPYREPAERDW
Summary of the method: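 Full-length recombinant human pol λ (>90% pure) was tested for template-independent activity. Acid-insoluble radioactivity was counted, and ID50 came from dose–response fitting.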

Homo sapiens [2] = organism: Homo sapiens; test: Binding affinity to human TdT/DNA/dNTP ternary complex
Summary of the method: (§1)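 Association (kon) and dissociation (koff) rates measured for binding to binary enzyme–DNA and ternary enzyme–DNA–dNTP complexes of TdT.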

[3] = target: T2, DNA nucleotidylexotransferase (Homo sapiens, UniProt P04053); test: Competitive inhibition of human TdT using TTP as substrate
T2 sequence (P04053 whole entry): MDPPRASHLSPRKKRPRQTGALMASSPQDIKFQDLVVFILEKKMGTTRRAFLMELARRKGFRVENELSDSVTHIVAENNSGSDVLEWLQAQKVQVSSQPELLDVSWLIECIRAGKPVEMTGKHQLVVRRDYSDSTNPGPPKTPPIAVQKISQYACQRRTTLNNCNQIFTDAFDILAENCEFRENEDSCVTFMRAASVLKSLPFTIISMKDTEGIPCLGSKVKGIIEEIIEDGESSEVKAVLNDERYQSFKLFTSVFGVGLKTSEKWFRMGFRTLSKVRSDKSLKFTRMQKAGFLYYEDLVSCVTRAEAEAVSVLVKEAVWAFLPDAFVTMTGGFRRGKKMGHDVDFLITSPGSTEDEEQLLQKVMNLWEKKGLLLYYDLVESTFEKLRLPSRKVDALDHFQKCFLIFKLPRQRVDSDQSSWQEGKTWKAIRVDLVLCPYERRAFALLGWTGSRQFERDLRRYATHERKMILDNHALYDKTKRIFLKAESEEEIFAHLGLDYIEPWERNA
Summary of the method: (§2)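 TdT was from Trevigen. TCA-precipitated radioactivity was counted. ID50 came from dose–response fitting. For kinetics, DNA or dNTP was varied at increasing inhibitor, and Ki was obtained via Cheng–Prusoff for a competitive model.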

Homo sapiens [4] = organism: Homo sapiens; test: Binding affinity to human TdT/DNA binary complex; summary of the method: as §1
[5] = target: T1, DNA polymerase lambda (Homo sapiens); test: Inhibition of human recombinant full length DNA polymerase lambda using [3H]dTTP as substrate and 10 poly(dA)/oligo(dT) as template-primer after 15 mins by scintillation counting analysis
Summary of the method: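 Recombinant full-length human pol λ at 50 nM was assayed with 0.2 μM poly(dA)/oligo(dT)10:1 (3′-OH ends) and 5 μM [3H]dTTP (5 Ci/mmol). Incubation was 15 min at 37 °C. TCA precipitates were scintillation counted.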

[6] = target: T2, DNA nucleotidylexotransferase; test: Non-competitive inhibition of human TdT using 3'-OH as substrate
MOLT-4 [7] = test: Cytotoxicity against human MOLT4 cells overexpressing TdT assessed as growth inhibition after 24 to 48 hrs by MTT assay; format: functional, cell-based
Summary of the method: (§3)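 MOLT-4 cells were grown in RPMI-1640 and HeLa cells in DMEM, with 10% FCS at 37 °C. Cells were seeded at 10^5 per well, given 24 h to attach, then exposed to compounds (0.1–100 range) for 24 or 48 h. MTT at 1 mg/mL was added for 2 h at 37 °C, formazan was dissolved in DMSO, and absorbance read at 550 nm versus 0.5% DMSO vehicle. IC50 was obtained by regression, in triplicate.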

[8] = target: T2, DNA nucleotidylexotransferase; test: Inhibition of human recombinant TdT using [3H]dNTP as substrate after 10 mins by scintillation counting analysis; summary of the method: as §2
DNA polymerase beta = DNA polymerase beta (Homo sapiens, UniProt P06746); test: Inhibition of human recombinant DNA polymerase beta
HeLa [9] = test: Cytotoxicity against TdT-deficient human HeLa cells assessed as growth inhibition after 24 to 48 hrs by MTT assay; format: cell-based; summary of the method: as §3
MOLT-4 [10] = test: Downregulation of cyclin E protein expression in human MOLT4 cells overexpressing TdT at 30 uM by Western blot analysis; format: functional, cell-based
Summary of the method: (§4)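 1 × 10^6 cells were incubated with or without compound, then lysed in cold buffer (50 mM Tris, 150 mM NaCl, 10 mM EDTA, 1% Triton) with protease inhibitors. Equal protein was run on 8–12% SDS-PAGE and blotted to nitrocellulose. Membranes were probed overnight at 4 °C with antibodies to cyclin E2, cyclin A, p53 or caspase 3, detected by HRP/ECL, and normalized to actin by densitometry.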

HeLa [11] = test: Cell cycle arrest in TdT-deficient human HeLa cells assessed as decrease of cells in G2 phase at 30 uM after 24 hrs by propidium iodide staining-based FACS flow cytometric analysis relative to vehicle-treated control; format: ADME; set-up: scale not given: the % may be the effect or the level left
Summary of the method: (§5)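 Cells at 2.5 × 10^5 cells/mL were treated 24 h with compound or vehicle. They were washed in PBS, trypsinized, and stained 30 min at 4 °C in the dark with 0.1% sodium citrate, 0.1% Triton X-100 and propidium iodide. Analysis was by FACScan flow cytometry, giving the percentage of cells in G0/G1, S and G2/M.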

MOLT-4 [12] = test: Cell cycle arrest in human MOLT4 cells overexpressing TdT assessed as decrease of cells in G2 phase at 30 uM after 24 hrs by propidium iodide staining-based FACS flow cytometric analysis relative to vehicle-treated control; format: functional; set-up: scale not given: the % may be the effect or the level left; summary of the method: as §5
MOLT-4 [13] = test: Cell cycle arrest in human MOLT4 cells overexpressing TdT assessed as accumulation at G1 phase at 30 uM after 24 hrs by propidium iodide staining-based FACS flow cytometric analysis relative to vehicle-treated control; format: functional; summary of the method: as §5
HeLa [14] = test: Downregulation of cyclin E protein expression in TdT-deficient human HeLa cells at 30 uM by Western blot analysis; format: ADME, cell-based; summary of the method: as §4
HeLa [15] = test: Cell cycle arrest in TdT-deficient human HeLa cells assessed as accumulation at G1 phase at 30 uM after 24 hrs by propidium iodide staining-based FACS flow cytometric analysis relative to vehicle-treated control; format: ADME; summary of the method: as §5
MOLT-4 [16] = test: Cell cycle arrest in human MOLT4 cells overexpressing TdT assessed as accumulation at S phase at 30 uM after 24 hrs by propidium iodide staining-based FACS flow cytometric analysis relative to vehicle-treated control; format: functional; summary of the method: as §5
MOLT-4 [17] = test: Downregulation of cyclin A protein expression in human MOLT4 cells overexpressing TdT at 30 uM by Western blot analysis; format: functional, cell-based; summary of the method: as §4
MOLT-4 [18] = test: Induction of apoptosis in human MOLT4 cells overexpressing TdT assessed as caspase-3 cleavage by Western blot analysis; format: functional, cell-based; summary of the method: as §4
HeLa [19] = test: Cell cycle arrest in TdT-deficient human HeLa cells at 30 uM after 24 hrs by propidium iodide staining-based FACS flow cytometric analysis; format: ADME; summary of the method: as §5
MOLT-4 [20] = test: Cell cycle arrest in human MOLT4 cells overexpressing TdT assessed as decrease of cells in G1 phase at 30 uM after 24 hrs by propidium iodide staining-based FACS flow cytometric analysis relative to vehicle-treated control; format: functional; set-up: scale not given: the % may be the effect or the level left; summary of the method: as §5
HeLa [21] = test: Induction of apoptosis in TdT-deficient human HeLa cells assessed as caspase-3 cleavage by Western blot analysis; format: cell-based; summary of the method: as §4
MOLT-4 [22] = test: Upregulation of p53 protein expression in human MOLT4 cells overexpressing TdT at IC50 after 30 hrs by Western blot analysis; format: functional, cell-based; summary of the method: as §4
MOLT-4 [23] = test: Downregulation of cyclin A protein expression in human MOLT4 cells overexpressing TdT at 30 to 50 uM by Western blot analysis; format: functional, cell-based; summary of the method: as §4

SMILES | ID50 [1] | inhibition (Homo sapiens [2]) | Ki [3] | inhibition (Homo sapiens [4]) | ID50 [5] | Ki [6] | ID50 [8] | IC50 (DNA polymerase beta) | IC50 (MOLT-4 [7]) | IC50 (HeLa [9]) | further results
O=C(/C=C/c1cc(C(=O)c2ccccc2F)c[nH]1)CC(=O)C(=O)O | 27 µM | inactive | 0.5 µM | Active | > 40 µM | 0.4 µM | 1.7 µM | > 40 µM | 20 µM | > 40 µM | –
O=C(/C=C/c1cc(C(=O)c2ccccc2)cn1Cc1ccc(F)cc1)CC(=O)C(=O)O | > 40 µM | – | – | – | > 40 µM | – | 9.5 µM | 40 µM | 9 µM | > 40 µM | Activity (MOLT-4 [16]): 44%; Activity (MOLT-4 [17]): Active; Activity (MOLT-4 [18]): Active; Activity (HeLa [19]): Non-toxic; Activity (MOLT-4 [20]): 30%; Activity (HeLa [21]): Non-toxic; Activity (MOLT-4 [22]): Active
CC(C)CCn1cc(/C=C/C(=O)CC(=O)C(=O)O)c2ccccc21 | > 40 µM | – | – | – | > 40 µM | – | 16.3 µM | > 40 µM | 20 µM | > 80 µM | –
O=C(/C=C/c1cc(C(=O)c2cccc(F)c2)c[nH]1)CC(=O)C(=O)O | 35 µM | – | – | – | > 40 µM | – | 0.78 µM | > 40 µM | > 40 µM | > 40 µM | –
CCOC(=O)C(=O)CC(=O)/C=C/c1cc(C(=O)c2ccc(C#N)cc2)c[nH]1 | > 40 µM | inactive | 1.5 µM | Active | > 40 µM | 1.7 µM | 4.7 µM | > 40 µM | 30 µM | > 40 µM | Activity (MOLT-4 [16]): 44%; Activity (MOLT-4 [23]): Active; Activity (MOLT-4 [18]): Active; Activity (HeLa [19]): Non-toxic; Activity (MOLT-4 [20]): 30%; Activity (HeLa [21]): Non-toxic; Activity (MOLT-4 [22]): Active

Continued, in another order:

ID50 [1] | inhibition (Homo sapiens [2]) | Ki [3] | inhibition (Homo sapiens [4]) | ID50 [5] | Ki [6] | ID50 [8] | IC50 (DNA polymerase beta) | SMILES | IC50 (MOLT-4 [7]) | IC50 (HeLa [9]) | further results
> 40 µM | – | – | – | > 40 µM | – | 26 µM | > 40 µM | CCCCn1cc(/C=C/C(=O)CC(=O)C(=O)O)c2ccccc21 | 30 µM | 30 µM | Activity (MOLT-4 [10]): Active; Activity (HeLa [11]): 10%; Activity (MOLT-4 [12]): 10%; Activity (MOLT-4 [13]): 20%; Activity (HeLa [14]): Toxic; Activity (HeLa [15]): 20%
> 40 µM | – | – | – | > 40 µM | – | 10 µM | > 40 µM | COc1ccc(Cn2cc(/C=C/C(=O)CC(=O)C(=O)O)c3ccccc32)cc1 | > 40 µM | > 40 µM | –
> 40 µM | inactive | 0.45 µM | Active | > 40 µM | 0.5 µM | 0.9 µM | > 40 µM | O=C(/C=C/c1cn(Cc2ccc(O)cc2)c2ccccc12)CC(=O)C(=O)O | 20 µM | > 40 µM | –
> 40 µM | – | – | – | > 40 µM | – | 10 µM | > 40 µM | O=C(/C=C/c1cn(Cc2ccc(F)cc2)c2ccccc12)CC(=O)C(=O)O | > 40 µM | > 40 µM | –

Source: ChEMBL document CHEMBL2440062, “New nucleotide-competitive non-nucleoside inhibitors of terminal deoxynucleotidyl transferase: discovery, characterization, and crystal structure in complex with the target” (J Med Chem, 2013)
